Molecules are shown by their SMILES. Some results are limits rather than exact numbers.

TrkA, sequence (P04629 33-796): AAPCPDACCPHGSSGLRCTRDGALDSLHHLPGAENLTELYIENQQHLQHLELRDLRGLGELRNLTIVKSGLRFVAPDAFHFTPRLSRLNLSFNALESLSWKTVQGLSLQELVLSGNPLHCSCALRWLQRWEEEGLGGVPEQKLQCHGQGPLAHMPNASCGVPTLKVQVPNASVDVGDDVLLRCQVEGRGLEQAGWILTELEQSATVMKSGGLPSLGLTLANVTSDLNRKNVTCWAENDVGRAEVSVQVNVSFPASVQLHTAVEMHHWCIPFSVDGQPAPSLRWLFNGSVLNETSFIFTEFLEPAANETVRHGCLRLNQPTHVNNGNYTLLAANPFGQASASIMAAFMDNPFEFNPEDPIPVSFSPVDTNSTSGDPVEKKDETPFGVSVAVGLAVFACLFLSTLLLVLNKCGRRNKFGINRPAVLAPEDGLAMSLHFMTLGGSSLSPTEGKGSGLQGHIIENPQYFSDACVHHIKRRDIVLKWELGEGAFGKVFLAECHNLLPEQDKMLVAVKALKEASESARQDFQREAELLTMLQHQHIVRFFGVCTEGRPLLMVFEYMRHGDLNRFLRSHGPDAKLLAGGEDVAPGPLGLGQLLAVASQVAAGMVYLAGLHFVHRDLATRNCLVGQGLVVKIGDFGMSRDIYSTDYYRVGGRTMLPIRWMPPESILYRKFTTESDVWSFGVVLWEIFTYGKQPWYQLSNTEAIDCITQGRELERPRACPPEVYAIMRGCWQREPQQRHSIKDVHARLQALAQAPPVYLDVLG

The target of one experiment is TrkA (Homo sapiens, UniProt P04629). In words: TrkA biochemical screening assay. Particulars: 39 compared with 26. The procedure, abridged:
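5FAM-tagged TrkA peptide (1.5 μM final) and ATP (190 μM final) then added. Run to 10–20% conversion in no-inhibitor wells; no-enzyme blanks. Product/substrate peaks separated on chip; percent inhibition calculated.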
Take `Cn1cc(-c2cncc(-c3ccc(NC(=O)Nc4cc(C(C)(C)C)on4)cc3)n2)cn1` [Compound 39]: the “increase in TrkA inhibition in comparison to 26” value is given as ~ 5 fold.

The same experiment, now with this note: chlorine at A-region derivatized, compared with 1a.
Turning to `Cn1cc(-c2cncc(Oc3cccc(NC(=O)Nc4cc(C(C)(C)C)on4)c3)n2)cn1` [Compound 26], the “TrkA affinity increase relative to compound 1a” value is above 1000 times. In the case of `CC(C)(C)c1cc(NC(=O)Nc2cccc(Oc3cncc(-c4ccc(S(C)(=O)=O)cc4)n3)c2)no1` [Compound 20], the “TrkA affinity increase relative to compound 1a” value was above 1000 times. Consider `CC(C)(C)c1cc(NC(=O)Nc2cccc(Oc3cncc(-c4ccc(F)cc4)n3)c2)no1` [Compound 36], for which the “TrkA affinity increase relative to compound 1a” value is recorded as above 1000 times. As for `COc1ccc(-c2cncc(Oc3cccc(NC(=O)Nc4cc(C(C)(C)C)on4)c3)n2)cc1` [Compound 9], the “TrkA affinity increase relative to compound 1a” value is listed as above 1000 times.

With `CC(C)(C)c1cc(NC(=O)Nc2cccc(Oc3cncc(-c4ccsc4)n3)c2)no1` [Compound 15], the “TrkA affinity increase relative to compound 1a” value is recorded as above 1000 times.

Staying with this experiment, now noted: qualitative statement.
`Cn1cc(-c2cncc(-c3ccc(NC(=O)Nc4cc(C(C)(C)C)on4)cc3)n2)cn1` [Compound 39]: the “TrkA activity (in words)” value is given as “far more potent than their ether linked counterparts”. Same read-out and setting: in the case of `Cn1nc(C(C)(C)C)cc1NC(=O)Nc1cccc(Oc2cncc(-c3ccsc3)n2)c1` [Compound 16] it was “relatively inactive”.

On to `CC(C)(C)c1ccc(NC(=O)Nc2cccc(Oc3cncc(-c4ccsc4)n3)c2)cc1` [Compound 13], for which the “TrkA activity (in words)” value was “relatively inactive”. Turning to `CC(C)(C)c1cc(NC(=O)Nc2cccc(Oc3cncc(-c4ccsc4)n3)c2)on1` [Compound 14], the “TrkA activity (in words)” value is “relatively inactive”. As to `CC(C)(C)c1cc(NC(=O)Nc2cccc(Oc3cncc(Cl)n3)c2)no1` [Compound 1a], the “TrkA activity (in words)” value was “not strongly active”. For the molecule `Cn1cc(-c2cncc(-c3ccc(NC(=O)Nc4cc(C(C)(C)C)nn4C)cc3)n2)cn1` [Compound 40], the “TrkA activity (in words)” value is given as “far more potent than their ether linked counterparts”.

Still in this experiment, the particulars now being: read-out: %TrkA inhibition, 20 μM.
As a reminder, the inhibition is the share of the control response that was lost under treatment. Turning to `CC(C)(C)c1cc(NC(=O)Nc2ccc(-c3cncc(Cl)n3)cc2)no1` [Compound 38], the inhibition at 20 µM worked out at 41.4 ± 3.3%. As to `Cn1cc(-c2cncc(-c3ccc(NC(=O)Nc4cc(C(C)(C)C)on4)cc3)n2)cn1` [Compound 39], the inhibition at 20 µM stood at 96.1 ± 2.3%.

For the origin of these results see article PMC4734651 (MedChemComm, 2014).
